Measured values collected from several papers.
Each line is one published result; the experiments were not run side by side.

SMILES | target or system | test | test system | setting | measurement | result
Cc1ccccc1Cn1cc(-c2cccc(NC(=O)Nc3ccc(F)cc3)c2)nn1 | L02 | cell growth or viability, CCK-8 |  | 50 µM, 72 h | viability | 103%
CCONC(=O)N1CCC[C@H](C(=O)NCc2nc(-c3ccc(C#N)cc3)cs2)C1 |  |  | Caco-2 |  | efflux ratio | 6.9
COc1ccc(NC(=O)NCc2cn(Cc3ccc(Br)cc3)nn2)cc1 | L02 | cell growth or viability, CCK-8 |  | 50 µM, 72 h | viability | 119%
O=C(NCc1cn(Cc2ccc(Cl)cc2)nn1)Nc1ccc(Cl)cc1 | L02 | cell growth or viability, CCK-8 |  | 50 µM, 72 h | viability | 127%
COc1ccc(-c2c(Nc3ccccn3)[nH]c3c(C4=CCCCC4)c(-c4ccccc4)nn3c2=O)cc1 |  |  | human, plasma | oral, 150 mg once daily, multiple doses, patients | Cmax | 4960 ng/mL
O=C(COc1ccc(Cl)cc1)NC12CC(c3nnc([C@H]4C[C@@H](OC(F)(F)F)C4)o3)(C1)C2 |  |  | human, plasma | oral, 100 mg, multiple doses, once daily, steady state, healthy volunteers | Cmax | 5.39 µM
O=C(Nc1ccc(-c2cn(Cc3ccc(Br)cc3)nn2)cc1)Nc1ccccc1Br | L02 | cell growth or viability, CCK-8 |  | 50 µM, 72 h | viability | 104%
COc1ccc(NC(=O)Nc2ccc(-c3cn(Cc4ccc(Br)cc4)nn3)cc2)cc1 | L02 | cell growth or viability, CCK-8 |  | 50 µM, 72 h | viability | 91.1%
O=C(NCc1cn(Cc2cccc(Cl)c2)nn1)Nc1ccc(Cl)cc1 | L02 | cell growth or viability, CCK-8 |  | 50 µM, 72 h | viability | 100%
COc1ccc2c(c1)CN(C(=O)CCN1CCC(Cc3ccccc3)CC1)CC[S@@+]2[O-] |  |  | male human, plasma | intravenous, 0.05 mg/kg, healthy volunteers | Cmax | 130 ng/mL
COc1ccc(NC(=O)NCc2cn(Cc3ccc(Cl)cc3)nn2)cc1 | L02 | cell growth or viability, CCK-8 |  | 50 µM, 72 h | viability | 121%
CC(C)n1c(C2CCNCC2)nc2c([N+](=O)[O-])c(Br)c(Br)cc21 |  |  | human, plasma | oral, 150 mg, patients | Cmax | 249 ng/mL
